Hits are enriched below; roughly 11% of the tested compounds scored in any of these assays.
RORa activator – activators of orphan receptor RORA, primary screen, cell-based, luminescence; activation, % at 10 µM; CHO-K1 Gal4-RORA LBD luciferase reporter; percent increase over mock-subtracted basal signal; hit rate 1.5% among 65,000; Nuclear receptor ROR-alpha (Homo sapiens), P35398;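 active means activation above the mean of all tested compounds plus 3 SD, cut at about 49% in these data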;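 further: 0% = DMSO-treated RORA cells and 100% = added signal equal to DMSO minus mock-transfected cells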
SF1 activator – activators of human SF-1, primary screen, cell-based, CHO-K1, Gal4-SF-1 LBD, luciferase luminescence; hit rate 1.9% among 65,000; Steroidogenic factor 1 (Homo sapiens), Q13285; activation, % at 10 µM; CHO-K1 Gal4-SF-1 LBD luciferase reporter; % increase over DMSO SF-1-specific signal; AID 522, 2006;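 active means activation above the mean activation of all tested compounds plus 3 SD, cut at about 50% in these data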
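System: CHO-K1 cells with Gal4–hSF-1 LBD chimera plus Gal4-driven luciferase; quantity: 4,000 CHO-K1 cells per well; compound: one dose, 10 µM compound, 1% DMSO; times: 20 h compound treatment, 37 °C; measured by: SteadyLite luciferase luminescence; read-out: percent activation versus DMSO; benchmarks: DMSO and mock-transfected background; replicates: one test per compound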
M1 antag – antagonists of rat M1 muscarinic receptor; hit rate 3.4% among 64,000; CHO-M1 cells, Fluo-4 calcium, ACh EC80 antagonist mode; stronger effect = lower value; B-score at 10 µM; Muscarinic acetylcholine receptor M1 (Rattus norvegicus), P08482; AID 628, 2007;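 active means calcium fluorescence response, raw or row-and-column corrected B-score, differing from the plate sample mean either way at a set confidence level, mostly lower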
M1 ag – M1 muscarinic receptor agonists, primary screen, CHO-M1 cells, Fluo-4 calcium, agonist mode. Fluo-4 calcium fluorescence; stronger effect = higher value. B-score at 10 µM. hit rate 3% among 64,000. AID 626, 2007;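 active means fluorescence rise, raw or as B-score row- and column-corrected plate score, outside the 99.7% band of its plate's samples, either direction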
mHtt clearance – clearance of mutant huntingtin inclusions, primary screen, imaging, HeLa Exon1htt(103Q)mCFP, confocal imaging | aggregate imaging; zero = plate's median compound well | inhibition, % at 1.5 µM | hit rate 0.42% among 47,000;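 active means inhibition of aggregate fluorescence above about 70%, also judged a hit by eye on the cell image, limit read from the data, passing the limit was not always enough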;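 further: cells exposed to compound for three days before fixation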
D1 mod – D1 CRE-luciferase signal change, two-sided – cell-based, HEK293 D1, dopamine EC30, D1 allosteric modulator project, primary screen | D(1A) dopamine receptor (Homo sapiens), P21728 | dopamine EC30 potentiation; actives deviate in either direction | B-score at 10 µM | hit rate 5.9% among 58,000 | AID 641, 2007;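 active means luminescence count or its row- and column-corrected plate score outside the 99.7% band of the plate's sample wells, on either side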
Target sequence (P21728 whole entry, looked up): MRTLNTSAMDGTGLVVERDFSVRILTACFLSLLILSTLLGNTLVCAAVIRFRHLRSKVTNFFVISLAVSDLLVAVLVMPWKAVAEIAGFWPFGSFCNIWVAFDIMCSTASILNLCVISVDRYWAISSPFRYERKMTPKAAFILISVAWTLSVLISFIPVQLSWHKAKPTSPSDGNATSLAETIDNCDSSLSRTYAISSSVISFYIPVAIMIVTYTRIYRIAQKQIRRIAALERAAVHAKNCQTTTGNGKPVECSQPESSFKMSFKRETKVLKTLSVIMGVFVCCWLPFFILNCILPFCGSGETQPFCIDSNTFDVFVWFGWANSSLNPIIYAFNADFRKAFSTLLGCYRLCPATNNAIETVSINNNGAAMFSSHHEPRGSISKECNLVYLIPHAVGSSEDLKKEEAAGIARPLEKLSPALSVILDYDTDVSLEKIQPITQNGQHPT
Numbers without * were called inactive; . = no result shown.

SMILES | RORa activator | SF1 activator | M1 antag | M1 ag | mHtt clearance | D1 mod
CCOC(=O)c1ccc(NC(=O)CCC(=O)OC)cc1 | -10 | -2 | -0.6 | -1.8 | -4 | 0.33
COCCNC(=O)c1cc(-c2ccc(Cl)c(Cl)c2)on1 | 6 | 3 | 1.1 | -0.53 | . | 0.59
CN=C(NC#N)SCC(=O)c1ccc(Cl)cc1Cl | 39 | -12 | 0.084 | -0.13 | -7 | 1.3
CC1CCCCN1CCNC(=O)CN1C(=O)COc2ccccc21 (configuration not stated) | -11 | -6 | -0.7 | 0.19 | 46 | -3.5*
CC(=O)c1c(C)nc2ccccc2c1N | -5 | 8 | -0.52 | -0.48 | . | 0.01
c1ccc(-n2c(SCC3CCCCO3)nnc2-c2cnccn2)cc1 (configuration not stated) | 3 | -2 | 0.65 | -0.0055 | -20 | 1.7
COCCn1nnnc1C(c1cc2ccc(C)cc2[nH]c1=O)N(Cc1ccco1)Cc1cccs1 (configuration not stated) | -17 | -3 | 0.028 | 0.63 | 21 | 0.57
Brc1ccc(-c2noc(CCc3ccccc3)n2)o1 | 17 | 36 | 0.19 | 0.93 | -16 | .
Cc1nnc2n(C3CCCCC3)c(=O)c3c4c(sc3n12)COC(C)(C)C4 | -21 | 7 | -0.55 | -0.0025 | . | .
c1ccc(CSc2nnc(-c3cccs3)o2)cc1 | 50* | 52* | -1.9 | 0.048 | -59 | 0.027
CC(Nc1nc(N2CCN(S(C)(=O)=O)CC2)nc2ccccc12)c1ccccc1 (configuration not stated) | -14 | -11 | -0.15 | -0.0026 | . | -3*
Cc1onc(-c2ccccc2)c1C(=O)OCC(=O)Nc1ccc2c(c1)OCO2 | -5 | -3 | 0.5 | 0.055 | 38 | -1.2
Cc1cc2ncn(S(=O)(=O)c3ccc(S(=O)(=O)N4CCCCCC4)cc3)c2cc1C | . | . | . | . | 71* | .
COc1ccc(C(=O)N=c2nc3ccccn3s2)cc1 | -6 | -14 | -0.55 | -0.39 | . | -4.8*
Brc1ccc2c(c1)c1nc3ccccc3nc1n2CCN1CCOCC1 | 16 | 25 | 0.32 | -0.58 | . | 4.3*
COc1ccccc1Oc1coc2cc(O)ccc2c1=O | -9 | 9 | 0.031 | 0.047 | -67 | -0.083
COCCOC(=O)C1=C(C)NC2=C(C(=O)CCC2)C1c1ccc(N(C)C)cc1 (configuration not stated) | 4 | 8 | -0.046 | 1.5 | -15 | -0.031
O=C(Nc1ccc(S(=O)(=O)N2CCCCCC2)cc1)c1ccco1 | 63* | 33 | -0.088 | -0.85 | -130 | 0.015
CCOc1cc(CNc2ccc3[nH]c(=O)[nH]c3c2)ccc1OCC(=O)NC(C)(C)C | -9 | 26 | -0.97 | 7.4* | -17 | -1.7
C=CCn1c(SCc2cc(=O)n3ccsc3n2)nc2scc(C3CC3)c2c1=O | 16 | -12 | -0.27 | 0.089 | . | 9.8*
O=C(NCCCN1CCN(c2ccccc2)CC1)Nc1ccccc1C(F)(F)F | -10 | 2 | -0.69 | -0.93 | -18 | -2.7*
CCN1CC=C2C(C1)C(c1ccc(Cl)s1)C(C#N)=C(N)C2(C#N)C#N (configuration not stated) | 5 | -9 | 0.51 | 261* | -69 | -1.1
O=C(Cc1ncc(C(F)(F)F)cc1Cl)N1CCN(c2ccc(F)cc2)CC1 | . | . | . | . | -6 | .
Cc1sc(NC(=O)c2cccs2)c(C(N)=O)c1C | 45 | 51* | 0.0059 | 0.5 | 33 | .
O=C(Nc1cccc2nsnc12)c1ccc2c(c1)OCCO2 | 70* | 54* | -0.47 | 0.86 | -13 | .
SMILES | RORa activator | SF1 activator | M1 antag | M1 ag | mHtt clearance | D1 mod
CCN(C)c1ccc(/C=N\n2nnnc2N)cc1 | 67* | 87* | 0.45 | -0.43 | -15 | -0.51
COCCCNC(=O)C12CCC(C)(C(=O)C1)C2(C)C (configuration not stated) | 3 | 18 | 0.45 | -0.13 | 15 | 0.84
Nc1nc(-c2nc3ccccc3[nH]2)cs1 | 7 | 23 | 0.24 | -0.23 | . | -2.8*
CN(Cc1nc2ccccc2c(=O)[nH]1)CC(O)COCc1ccco1 (configuration not stated) | 5 | 17 | -0.86 | -0.076 | -20 | .
CCOC(=O)N1CCC(NC(=O)c2ccc(CNS(=O)(=O)c3ccc(F)cc3)cc2)CC1 | 26 | 2 | -0.29 | 0.07 | . | 0.65
O=C(Nc1ccc(-c2nc3ccccc3o2)cc1)C1CCCO1 (configuration not stated) | 38 | 11 | -0.7 | -1 | -1 | -5.2*
O=C(Nc1ccc(N2CCCC2)c(Cl)c1)c1ccco1 | 17 | 9 | -0.45 | 1.2 | . | -4*
CC(C)NC(=O)c1ccccc1NC(=O)CCS(=O)(=O)Cc1ccccc1 | -16 | -9 | 0.91 | 0.068 | -10 | .
O=C(O)c1cn(-c2ccccc2)nc1C(=O)O | . | . | . | . | -71 | .
CC1CCN(C(=O)CSc2nc3ccccc3[nH]2)CC1 | 61* | 44 | 0.071 | -0.096 | . | -0.98
O=C(Cc1cc(=O)[nH]c(=O)[nH]1)NCCN1CCOCC1 | -4 | 8 | -0.14 | -0.39 | 19 | 0.31
Brc1ccc(-c2cnc(-c3cccs3)o2)cc1 | 13 | 52* | 0.61 | -0.33 | . | -0.059
CCCCS(=O)(=O)NC1=NCN(C2CCN(Cc3ccccc3)CC2)CN1 | -10 | -9 | -0.19 | 0.49 | 9 | -0.38
CCCN(CCO)Cc1ccc(Cl)c(Cl)c1 | -8 | 0 | 0.22 | -0.48 | -2 | -1.4
CC(CCc1ccccc1)NC(=O)C1CCCN(c2nnc(-n3cccc3)s2)C1 (configuration not stated) | 6 | 1 | 0.01 | 2.4 | . | -0.54
CC(C)C(=O)Nc1ccc(NC(=O)c2ccccn2)cn1 | 51* | 41 | 0.097 | -0.54 | . | -4.9*
Cc1nc(=O)c(-c2ccccc2)c(C)n1-c1ccccc1O | -12 | 3 | -0.33 | 2.4 | . | -5.6*
Clc1ccc(OCc2nc(-c3ccccn3)no2)c(Br)c1 | -42 | -23 | -0.004 | -0.0069 | 6 | -6.9*
COc1cc2c(cc1NC(=O)CN(C)Cc1nc3ccccc3c(=O)[nH]1)oc1ccccc12 | -3 | 26 | 1.3 | 2 | . | -2.7*
O=C(CSc1nnc(Cc2ccccc2)n1-c1ccc(Cl)cc1)N1CCOCC1 | -20 | 0 | -0.054 | -2 | 10 | 0.009
CC(=O)N1CCc2cc(NC(=O)c3ccc(C)cc3)ccc21 | -14 | 19 | 1.6 | 0.48 | 38 | -2.6*
Cc1ccc2nc3c(cc2c1)c(NC(=O)c1cccnc1)nn3C | -11 | -4 | -0.29 | 0.45 | . | -4.4*
Cc1ccc(-c2nc(CSCC(=O)NCc3cccnc3)c(C)o2)cc1 | -39 | -34 | 0.54 | -1.9 | -63 | 0.12
CCOC(=O)N1CCN(C(=O)c2nc3ccccc3s2)CC1 | 23 | 32 | 0.44 | -0.3 | . | .

Assay outcomes from PubChem BioAssay.
